Experimental data: ChEMBL document CHEMBL1134680, “Iridals are a novel class of ligands for phorbol ester receptors with modest selectivity for the RasGRP receptor subfamily” (J Med Chem, 2001)

How the values were obtained:
[1] = tested on: Panel NCI-60 (60 carcinoma cell lines); assay: Inhibition of cell growth in NCI panel of 60 human carcinoma lines; assay type: functional
[2] = target: Protein kinase C alpha type (Homo sapiens, UniProt P17252); assay: Binding affinity for PKC alpha (C1b domain)
Method in brief: (§1)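 Competition of [3H]PDBu (3.0 nM) binding to partially purified PKCα or bacterially expressed MBP/RasGRP3 fusion (human RasGRP3, amylose-bead purified). Buffer: 50 mM Tris-Cl pH 7.4, 2 mg/mL γ-globulins, 0.1 mM Ca2+, 0.1 mg/mL phosphatidylserine. Incubation was 5 min at 37 °C for PKCα and 5 min at 18 °C for RasGRP3. Nonspecific binding was set with 30 μM PDBu. Bound and free were separated by PEG precipitation and counted.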

[3] = target: T1, Ras guanyl-releasing protein 3 (Homo sapiens, UniProt Q8IV61); assay: Binding affinity for RasGPR3, guanine nucleotide exchange factor; method in brief: as §1
T1 sequence (Q8IV61 whole entry): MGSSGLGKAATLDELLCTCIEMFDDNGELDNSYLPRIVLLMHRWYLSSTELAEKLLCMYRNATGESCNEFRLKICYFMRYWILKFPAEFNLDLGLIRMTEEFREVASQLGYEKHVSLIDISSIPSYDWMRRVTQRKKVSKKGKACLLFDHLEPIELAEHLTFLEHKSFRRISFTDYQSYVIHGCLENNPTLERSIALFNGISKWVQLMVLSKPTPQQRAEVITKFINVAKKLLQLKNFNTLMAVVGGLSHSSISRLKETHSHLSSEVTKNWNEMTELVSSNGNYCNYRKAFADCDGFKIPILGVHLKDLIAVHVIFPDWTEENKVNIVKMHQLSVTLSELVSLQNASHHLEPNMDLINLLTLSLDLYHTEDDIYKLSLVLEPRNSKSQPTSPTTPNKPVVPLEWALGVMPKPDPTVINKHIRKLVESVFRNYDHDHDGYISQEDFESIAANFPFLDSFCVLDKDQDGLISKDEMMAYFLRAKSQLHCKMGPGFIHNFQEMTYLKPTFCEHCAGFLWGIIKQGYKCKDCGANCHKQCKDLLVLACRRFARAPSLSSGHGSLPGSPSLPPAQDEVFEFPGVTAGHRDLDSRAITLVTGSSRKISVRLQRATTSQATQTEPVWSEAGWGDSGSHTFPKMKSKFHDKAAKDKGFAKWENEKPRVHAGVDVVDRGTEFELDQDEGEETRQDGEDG

[4] = target: T1, Ras guanyl-releasing protein 3; assay: Binding affinity for RasGRP, guanine nucleotide exchange factor

Row | Ki [2] [nM] | Ki [3] [nM] | Ki [4] [nM] | SMILES | Log 1/GI50 [1]
1 | 83.6 | 41.7 | – | C=C(/C=C/C=C(/CCC=C(C)C)COC(C)=O)[C@@H]1CC[C@]2([C@H](CCCO)/C(=C(/C)C=O)CC[C@]2(C)O)[C@@H]1O | 4.4
2 | – | – | – | C=C(C)[C@@]12OC3(c4ccccc4)O[C@@H]1[C@@H]1[C@@H]4O[C@]4(CO)[C@@H](O)[C@]4(O)C(=O)C(C)=C[C@H]4[C@@]1(O3)[C@H](C)[C@H]2OC(=O)/C=C/C=C/c1ccccc1 | 5.8
3 | – | – | – | CCCCC(=O)O[C@@H]1[C@@H](C)[C@@]2(O)[C@@H](C=C(CO)C[C@]3(O)C(=O)C(C)=C[C@@H]23)[C@@H]2C(C)(C)[C@]12OC(=O)CCC | 4
4 | 75.6 | – | 15.5 | CC1=CC[C@H](C)C(C)(C)[C@@H]1/C=C/C(C)=C\CC[C@@]1(CO)[C@H](CCCO)/C(=C(/C)C=O)CC[C@]1(C)O | 4.6
5 | – | – | – | C=C(C)[C@]12C[C@@H](C)[C@@]34O[C@](/C=C/C=CCCCCCCCCC)(O[C@@H]1[C@@H]3[C@@H]1O[C@]1(CO)[C@@H](O)[C@]1(O)C(=O)C(C)=C[C@H]14)O2 | 4.7
6 | – | – | – | C=C(C)[C@@]12C[C@@H](COC(=O)c3ccccc3)[C@@]34OC5(O[C@@H]1[C@@H]3[C@@H]1O[C@]1(CO)[C@@H](O)[C@@]1(O)[C@H]4[C@H]([C@H](C)[C@@H]1OC(=O)c1ccccc1)[C@H](C)CCCCCC[C@H]5O)O2 [GNIDIMACRIN] | 4
7 | – | – | – | CC1=C[C@H]2[C@@]3(O)[C@H](C)[C@@H](O)[C@]4(O)[C@H]([C@@H]3C=C(CO)C[C@]2(O)C1=O)C4(C)C [PHORBOL] | 4.3
8 | – | – | – | CC(=O)O[C@@]12C[C@@H](C)[C@@]3(O)[C@@H](C=C(CO)C[C@]4(O)C(=O)C(C)=C[C@@H]34)[C@@H]1C2(C)C [PROSTRATIN] | 3
